≈ marks a conversion by molar mass, not a printed value.
How the values were obtained:
[1] = system: Mycobacterium tuberculosis; assay: Antimycobacterial activity against Mycobacterium tuberculosis H37Rv ATCC 27294 after 5 days by microplate alamar blue assay; format: functional; settings: H37Rv ATCC 27294, 120 h
Procedure, shortened: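 MTB H37Rv (ATCC 27294) in 7H9GC broth, 2-fold serial dilutions from 50 to 0.78 µg/mL. Controls were medium only, inoculum only, and inoculum with 3-5% DMSO. Incubated at 37°C for 5 days. Then 1:1 10× Alamar Blue/10% Tween 80 was added and plates read after a further 24 h at 37°C. Blue scored as no growth, pink as growth.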

[2] = Cytotoxicity against mouse RAW264.7 cells assessed as inhibition of cell viability at 50 ug/ml after 72 hrs by Cell Titer 96 non-radioactive cell proliferation assay; format: cell-based
Procedure, shortened: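 Mouse macrophage RAW264.7 cells exposed to compound at 50 µg/mL for 72 h. Viability was then measured by the MTT-type Cell Titer 96 non-radioactive proliferation assay.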

[3] = system: RAW264.7; assay: Cytotoxicity against mouse RAW264.7 cells assessed as inhibition of cell viability after 72 hrs by Cell Titer 96 non-radioactive cell proliferation assay; format: cell-based; settings: RAW264.7, 72 h
Procedure, shortened: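 MTT-type Cell Titer 96 non-radioactive proliferation assay on mouse macrophage RAW264.7 cells. Viability was read after 72 h of exposure. IC50 values are given as approximate.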

[4] = Selectivity index, ratio of IC50 for mouse RAW264.7 cells to MIC for Mycobacterium tuberculosis H37Rv ATCC 27294; format: toxicity; settings: read-out: Selectivity Index

With N#CCC(=O)N1CCN(c2nc3ccccc3c3ccccc23)CC1 the MIC99 [1] was 25 µg/mL (≈ 75.7 µM).
CO[C@H]1/C=C/O[C@@]2(C)Oc3c(C)c(O)c4c(O)c(c(/C=N/N5CCN(C)CC5)c(O)c4c3C2=O)NC(=O)/C(C)=C\C=C\[C@H](C)[C@H](O)[C@@H](C)[C@@H](O)[C@@H](C)[C@H](OC(C)=O)[C@@H]1C [RIFAMPIN] showed an MIC99 [1] of 0.2 µg/mL (≈ 0.243 µM).
For CC(=O)c1ccc(S(=O)(=O)N2CCN(c3nc4ccccc4c4ccccc34)CC2)cc1, the MIC99 [1] was 25 µg/mL (≈ 56.1 µM).
For Cc1ccc(S(=O)(=O)N2CCN(c3nc4ccccc4c4ccccc34)CC2)cc1, the MIC99 [1] was > 50 µg/mL.
Compound O=C(O)c1cccc(C(=O)N2CCN(c3nc4ccccc4c4ccccc34)CC2)n1 has an MIC99 [1] of 3.13 µg/mL (≈ 7.59 µM), an inhibition at 72 h, 50 ug/ml [2] of 26.5% and an IC50 [3] of 94.3 µg/mL (≈ 229 µM). It also gave a selectivity ratio [4] of 30.2.
Work on O=C(c1ccncc1)N1CCN(c2nc3ccccc3c3ccccc23)CC1 yielded an MIC99 [1] of 1.56 µg/mL (≈ 4.23 µM), an inhibition at 72 h, 50 ug/ml [2] of 27.9% and an IC50 [3] of 89.6 µg/mL (≈ 243 µM). For the same compound, the selectivity ratio [4] was 57.4.
In the case of O=C(CCc1c[nH]c2ccccc12)N1CCN(c2nc3ccccc3c3ccccc23)CC1, the MIC99 [1] is reported as 6.25 µg/mL (≈ 14.4 µM), the inhibition at 72 h, 50 ug/ml [2] is reported as 34.6% and the IC50 [3] is reported as 72.2 µg/mL (≈ 166 µM). It also gave a selectivity ratio [4] of 11.5.
With Nc1ccccc1C(=O)N1CCN(c2nc3ccccc3c3ccccc23)CC1 the MIC99 [1] was > 50 µg/mL.
O=C(c1cccnc1)N1CCN(c2nc3ccccc3c3ccccc23)CC1 gave an MIC99 [1] of 6.25 µg/mL (≈ 17 µM), an inhibition at 72 h, 50 ug/ml [2] of 19.2% and an IC50 [3] of 130 µg/mL (≈ 354 µM). The selectivity ratio [4] was 20.9.
For CC(C)(C)c1ccc(S(=O)(=O)N2CCN(c3nc4ccccc4c4ccccc34)CC2)cc1, the MIC99 [1] was 1.56 µg/mL (≈ 3.39 µM), the inhibition at 72 h, 50 ug/ml [2] was 28.9% and the IC50 [3] was 86.4 µg/mL (≈ 188 µM). The selectivity ratio [4] was 55.4.
With O=C(/C=C/c1ccccc1)N1CCN(c2nc3ccccc3c3ccccc23)CC1 the MIC99 [1] was 12.5 µg/mL (≈ 31.8 µM), the inhibition at 72 h, 50 ug/ml [2] was 22.1% and the IC50 [3] was 113 µg/mL (≈ 287 µM). For the same compound, the selectivity ratio [4] was 9.04.
Work on O=C(c1cccc([N+](=O)[O-])c1)N1CCN(c2nc3ccccc3c3ccccc23)CC1 yielded an MIC99 [1] of 3.13 µg/mL (≈ 7.59 µM), an inhibition at 72 h, 50 ug/ml [2] of 34.6% and an IC50 [3] of 72.2 µg/mL (≈ 175 µM). The selectivity ratio [4] was 23.1.
With O=C(c1ccc([N+](=O)[O-])cc1)N1CCN(c2nc3ccccc3c3ccccc23)CC1 the MIC99 [1] was 50 µg/mL (≈ 121 µM).
Cc1cc(C)c(S(=O)(=O)N2CCN(c3nc4ccccc4c4ccccc34)CC2)c(C)c1 showed an MIC99 [1] of 12.5 µg/mL (≈ 28.1 µM), an inhibition at 72 h, 50 ug/ml [2] of 26.5% and an IC50 [3] of 94.3 µg/mL (≈ 212 µM). It also gave a selectivity ratio [4] of 7.54.
For NNC(=O)c1ccncc1 [ISONIAZID], the MIC99 [1] was 0.1 µg/mL (≈ 0.729 µM).
Work on Cc1cc(S(=O)(=O)N2CCN(c3nc4ccccc4c4ccccc34)CC2)c(C)cc1Cl yielded an MIC99 [1] of 6.25 µg/mL (≈ 13.4 µM), an inhibition at 72 h, 50 ug/ml [2] of 34.6% and an IC50 [3] of 72.2 µg/mL (≈ 155 µM). The selectivity ratio [4] was 11.5.
In the case of O=S(=O)(c1ccc(C(F)(F)F)cc1)N1CCN(c2nc3ccccc3c3ccccc23)CC1, the MIC99 [1] is reported as 25 µg/mL (≈ 53 µM).
With O=C(CCCc1c[nH]c2ccccc12)N1CCN(c2nc3ccccc3c3ccccc23)CC1 the MIC99 [1] was 1.56 µg/mL (≈ 3.48 µM), the inhibition at 72 h, 50 ug/ml [2] was 34.1% and the IC50 [3] was 73.3 µg/mL (≈ 163 µM). The selectivity ratio [4] was 47.
Work on O=S(=O)(c1ccc(F)cc1)N1CCN(c2nc3ccccc3c3ccccc23)CC1 yielded an MIC99 [1] of 6.25 µg/mL (≈ 14.8 µM), an inhibition at 72 h, 50 ug/ml [2] of 32.8% and an IC50 [3] of 76.3 µg/mL (≈ 181 µM). For the same compound, the selectivity ratio [4] was 12.2.
With O=C(Cc1c[nH]c2ccccc12)N1CCN(c2nc3ccccc3c3ccccc23)CC1 the MIC99 [1] was 25 µg/mL (≈ 59.5 µM).
O=S(=O)(c1ccc(Br)cc1)N1CCN(c2nc3ccccc3c3ccccc23)CC1 gave an MIC99 [1] of 3.13 µg/mL (≈ 6.49 µM), an inhibition at 72 h, 50 ug/ml [2] of 28.2% and an IC50 [3] of 88.8 µg/mL (≈ 184 µM). For the same compound, the selectivity ratio [4] was 28.4.
Compound Nc1ccc(C(=O)N2CCN(c3nc4ccccc4c4ccccc34)CC2)cc1 has an MIC99 [1] of 50 µg/mL (≈ 131 µM).
For O=S(=O)(c1ccccc1)N1CCN(c2nc3ccccc3c3ccccc23)CC1, the MIC99 [1] was 6.25 µg/mL (≈ 15.5 µM), the inhibition at 72 h, 50 ug/ml [2] was 30.7% and the IC50 [3] was 81.4 µg/mL (≈ 202 µM). The selectivity ratio [4] was 13.
With O=C(Cc1cccc2ccccc12)N1CCN(c2nc3ccccc3c3ccccc23)CC1 the MIC99 [1] was > 50 µg/mL.
O=S(=O)(c1ccc(Cl)cc1)N1CCN(c2nc3ccccc3c3ccccc23)CC1 gave an MIC99 [1] of 3.13 µg/mL (≈ 7.15 µM), an inhibition at 72 h, 50 ug/ml [2] of 20.9% and an IC50 [3] of 120 µg/mL (≈ 273 µM). The selectivity ratio [4] was 38.3.
With NC(=O)c1cnccn1 [PYRAZINAMIDE] the MIC99 [1] was 6.25 µg/mL (≈ 50.8 µM).
COc1ccc(S(=O)(=O)N2CCN(c3nc4ccccc4c4ccccc34)CC2)cc1 showed an MIC99 [1] of 6.25 µg/mL (≈ 14.4 µM), an inhibition at 72 h, 50 ug/ml [2] of 26.5% and an IC50 [3] of 94.3 µg/mL (≈ 217 µM). The selectivity ratio [4] was 15.1.
In the case of O=[N+]([O-])c1ccc(S(=O)(=O)N2CCN(c3nc4ccccc4c4ccccc34)CC2)cc1, the MIC99 [1] is reported as 50 µg/mL (≈ 111 µM).
CS(=O)(=O)N1CCN(c2nc3ccccc3c3ccccc23)CC1 showed an MIC99 [1] of 25 µg/mL (≈ 73.2 µM).
Work on O=C(c1ccc(Cl)cc1)N1CCN(c2nc3ccccc3c3ccccc23)CC1 yielded an MIC99 [1] of 12.5 µg/mL (≈ 31.1 µM), an inhibition at 72 h, 50 ug/ml [2] of 26.5% and an IC50 [3] of 94.3 µg/mL (≈ 235 µM). It also gave a selectivity ratio [4] of 7.54.
For O=C(c1ccccn1)N1CCN(c2nc3ccccc3c3ccccc23)CC1, the MIC99 [1] was 3.13 µg/mL (≈ 8.5 µM), the inhibition at 72 h, 50 ug/ml [2] was 42.2% and the IC50 [3] was 59.3 µg/mL (≈ 161 µM). The selectivity ratio [4] was 19.
With O=C(c1cc([N+](=O)[O-])cc([N+](=O)[O-])c1)N1CCN(c2nc3ccccc3c3ccccc23)CC1 the MIC99 [1] was 25 µg/mL (≈ 54.7 µM).
O=C(c1cccs1)N1CCN(c2nc3ccccc3c3ccccc23)CC1 gave an MIC99 [1] of 50 µg/mL (≈ 134 µM).
With O=C(c1ccco1)N1CCN(c2nc3ccccc3c3ccccc23)CC1 the MIC99 [1] was 25 µg/mL (≈ 69.9 µM).
O=S(=O)(c1ccc(Br)s1)N1CCN(c2nc3ccccc3c3ccccc23)CC1 gave an MIC99 [1] of 3.13 µg/mL (≈ 6.41 µM), an inhibition at 72 h, 50 ug/ml [2] of 42.2% and an IC50 [3] of 59.3 µg/mL (≈ 121 µM).
O=C(c1ccccc1)N1CCN(c2nc3ccccc3c3ccccc23)CC1 showed an MIC99 [1] of 3.13 µg/mL (≈ 8.52 µM), an inhibition at 72 h, 50 ug/ml [2] of 22.2% and an IC50 [3] of 113 µg/mL (≈ 307 µM). It also gave a selectivity ratio [4] of 36.1.
